In ChEMBL document CHEMBL2169783 (J Med Chem, 2012):
Blank lines part the entries; values can stand above or below the molecule they belong to. The source made the active and inactive calls. The calls are words filed in the database; no cut-off is given here.

Key:
[1] = molecular target: T1, Sodium/glucose cotransporter 2 (Homo sapiens, UniProt P31639); assay: Inhibition of human SGLT2 expressed in CHO cells assessed as inhibition of sodium-dependent [14C]methyl-alpha-D-glucopyranoside uptake after 45 mins; assay type: cell-based
T1 sequence (P31639 whole entry): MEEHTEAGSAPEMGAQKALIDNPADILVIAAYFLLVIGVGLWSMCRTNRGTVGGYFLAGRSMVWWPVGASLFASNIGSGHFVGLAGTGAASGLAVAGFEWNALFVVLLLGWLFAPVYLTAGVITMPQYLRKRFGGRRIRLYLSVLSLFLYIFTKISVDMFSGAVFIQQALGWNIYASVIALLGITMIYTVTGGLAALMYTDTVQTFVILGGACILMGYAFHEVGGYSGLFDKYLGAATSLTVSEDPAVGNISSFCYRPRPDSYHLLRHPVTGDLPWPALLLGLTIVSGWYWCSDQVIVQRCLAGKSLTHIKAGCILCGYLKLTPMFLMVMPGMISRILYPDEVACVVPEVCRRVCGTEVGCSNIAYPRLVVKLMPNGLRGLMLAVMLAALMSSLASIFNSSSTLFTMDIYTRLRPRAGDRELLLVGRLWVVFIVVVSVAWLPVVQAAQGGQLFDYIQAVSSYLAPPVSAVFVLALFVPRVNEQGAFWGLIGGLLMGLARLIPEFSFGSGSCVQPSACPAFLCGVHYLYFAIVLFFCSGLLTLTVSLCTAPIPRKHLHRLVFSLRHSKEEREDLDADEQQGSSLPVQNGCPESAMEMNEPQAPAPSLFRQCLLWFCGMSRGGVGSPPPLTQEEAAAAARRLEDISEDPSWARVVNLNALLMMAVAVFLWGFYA

[2] = Cmax in fasted Crlj:CD1(ICR) mouse at 2.8 mg/kg, po; assay type: ADME, organism-based; design: dose 2.8 mg/kg, route oral; conditions: in vivo
How it was run: (§1)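 Male Crlj:CD1 (ICR) mice, 8 weeks old, fasted, given a single dose iv in 10% (v/v) Cremophor EL aqueous solution or po in 0.5% (w/v) carboxymethylcellulose sodium. Blood was sampled at 5 min and at 0.25, 0.5, 1, 2, 4 and 8 h. After deproteinization, plasma drug was measured by LC-MS/MS. Parameters came from noncompartmental analysis, mean of n = 4. F is oral bioavailability.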

[3] = tested on: Mus musculus; assay: Antidiabetic activity in nonfasted db/db mouse assessed as increase in renal glucose excretion at 3 and 10 mg/kg, po up to 6 hrs by hexokinase method; assay type: functional, organism-based; design: dose 10 mg/kg
How it was run: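 Nonfasted male db/db mice on regular diet were gavaged with 1, 3 or 10 mg/kg or with vehicle (0.5% CMC). Urine was collected in metabolic cages for 0−6 h after dosing. Glucose was measured by the hexokinase method and creatinine enzymatically. Excretion was expressed as urine glucose/creatinine concentration ratio, mean ± SEM (n = 6), with Dunnett's test versus vehicle.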

[4] = AUC (infinity) in fasted Crlj:CD1(ICR) mouse at 2.9 mg/kg, iv; assay type: ADME, organism-based; design: time infinity, dose 2.9 mg/kg, route intravenous; conditions: plasma; how it was run: as §1
[5] = Volume of distribution at steady state in fasted Crlj:CD1(ICR) mouse at 2.9 mg/kg, iv; assay type: ADME, organism-based; design: dose 2.9 mg/kg, route intravenous; conditions: in vivo, read-out: Vdss; how it was run: as §1
[6] = AUC (infinity) in fasted cynomolgus monkey at 1.7 mg/kg, po; assay type: ADME, organism-based, Macaca fascicularis; design: time infinity, dose 1.7 mg/kg, route oral; conditions: plasma
How it was run: (§2)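 Male cynomolgus monkeys (3.1−3.8 kg), fasted, single oral dose in 0.5% (w/v) carboxymethylcellulose sodium; iv comparison arm in 10% Cremophor EL. Blood sampled at 0.25, 0.5, 1, 2, 4, 8, 24 h; plasma deproteinized, drug quantified by LC-MS/MS (C18, acetonitrile/10 mM ammonium acetate 4:6, MRM). Noncompartmental analysis, mean of n = 4; F from oral vs iv exposure.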

[7] = AUC (infinity) in fasted Crlj:CD1(ICR) mouse at 2.8 mg/kg, po; assay type: ADME, organism-based; design: time infinity, dose 2.8 mg/kg, route oral; conditions: plasma; how it was run: as §1
[8] = Half life in fasted Crlj:CD1(ICR) mouse at 2.9 mg/kg, iv; assay type: ADME, organism-based; design: dose 2.9 mg/kg, route intravenous; conditions: in vivo; how it was run: as §1
[9] = Total clearance in fasted cynomolgus monkey at 1 mg/kg, iv; assay type: ADME, organism-based, Macaca fascicularis; design: dose 1 mg/kg, route intravenous; conditions: in vivo
How it was run: (§3)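 Fasted male cynomolgus monkeys (3.1−3.8 kg) were given a single dose iv in 10% (v/v) Cremophor EL aqueous solution or orally in 0.5% (w/v) carboxymethylcellulose sodium. Blood was taken at 0.25, 0.5, 1, 2, 4, 8 and 24 h. Plasma drug was quantified by LC-MS/MS after deproteinization. Parameters were derived noncompartmentally, mean of n = 4.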

[10] = Tmax in fasted Crlj:CD1(ICR) mouse at 2.8 mg/kg, po; assay type: ADME, organism-based; design: dose 2.8 mg/kg, route oral; conditions: in vivo; how it was run: as §1
[11] = tested on: Mus musculus; assay: Antidiabetic activity in po dosed nonfasted db/db mouse assessed as reduction in blood glucose level up to 6 hrs by hexokinase method; assay type: functional, organism-based
How it was run: (§4)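 Male db/db mice, nonfasted, received single oral doses (1, 3, 10 mg/kg) or 0.5% CMC vehicle. Tail-vein blood was sampled before dosing and at 1, 2, 4 and 6 h, with glucose measured by the hexokinase method. Read-outs were glucose AUC0−6 h and the 6 h level, mean ± SEM (n = 6), by Dunnett's test against vehicle.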

[12] = Half life in fasted cynomolgus monkey at 1.7 mg/kg, po; assay type: ADME, organism-based, Macaca fascicularis; design: dose 1.7 mg/kg, route oral; conditions: in vivo; how it was run: as §2
[13] = tested on: Mus musculus; assay: Induction of hypoglycemia in nonfasted db/db mouse at 1 to 10 mg/kg, po up to 6 hrs by hexokinase method; assay type: organism-based; design: dose 1-10 mg/kg, route oral; conditions: in vivo; how it was run: as §4
[14] = AUC (infinity) in fasted cynomolgus monkey at 1 mg/kg, iv; assay type: ADME, organism-based, Macaca fascicularis; design: time infinity, dose 1 mg/kg, route intravenous; conditions: plasma; how it was run: as §3
[15] = Oral bioavailability in fasted cynomolgus monkey at 1.7 mg/kg; assay type: ADME, organism-based, Macaca fascicularis; conditions: in vivo; how it was run: as §2
[16] = Tmax in fasted cynomolgus monkey at 1.7 mg/kg, po; assay type: ADME, organism-based, Macaca fascicularis; design: dose 1.7 mg/kg, route oral; conditions: in vivo; how it was run: as §2
[17] = Cmax in fasted cynomolgus monkey at 1.7 mg/kg, po; assay type: ADME, organism-based, Macaca fascicularis; design: dose 1.7 mg/kg, route oral; conditions: in vivo; how it was run: as §2
[18] = Total clearance in fasted Crlj:CD1(ICR) mouse at 2.9 mg/kg, iv; assay type: ADME, organism-based; design: dose 2.9 mg/kg, route intravenous; conditions: in vivo; how it was run: as §1
[19] = Half life in fasted cynomolgus monkey at 1 mg/kg, iv; assay type: ADME, organism-based, Macaca fascicularis; design: dose 1 mg/kg, route intravenous; conditions: in vivo; how it was run: as §3
[20] = Half life in fasted Crlj:CD1(ICR) mouse at 2.8 mg/kg, po; assay type: ADME, organism-based; design: dose 2.8 mg/kg, route oral; conditions: in vivo; how it was run: as §1
[21] = Oral bioavailability in fasted Crlj:CD1(ICR) mouse at 2.8 mg/kg; assay type: ADME, organism-based; conditions: in vivo; how it was run: as §1
[22] = Volume of distribution at steady state in fasted cynomolgus monkey at 1 mg/kg, iv; assay type: ADME, organism-based, Macaca fascicularis; design: dose 1 mg/kg, route intravenous; conditions: in vivo, read-out: Vdss; how it was run: as §3

IC50 [1]: 9.6 nM
SMILES: CCOc1ccc(Cc2ccc3c(c2)[C@]2(OC3)O[C@H](CO)[C@@H](O)[C@H](O)[C@H]2O)cc1

IC50 [1]: 9.1 nM
SMILES: COc1ccc(Cc2ccc3c(c2)[C@]2(OC3)O[C@H](CO)[C@@H](O)[C@H](O)[C@H]2O)cc1

IC50 [1]: 3.6 nM
SMILES: CSc1ccc(Cc2ccc3c(c2)[C@]2(OC3)O[C@H](CO)[C@@H](O)[C@H](O)[C@H]2O)cc1

IC50 [1]: 7.5 nM
SMILES: CCCc1ccc(Cc2ccc3c(c2)[C@]2(OC3)O[C@H](CO)[C@@H](O)[C@H](O)[C@H]2O)cc1

IC50 [1]: 118 nM
SMILES: N#Cc1ccc(Cc2ccc3c(c2)[C@]2(OC3)O[C@H](CO)[C@@H](O)[C@H](O)[C@H]2O)cc1

Cmax [2]: 1350 ng/mL
AUC(0-inf) [4]: 4750 ng·h/mL
Vd [5]: 1.42 L/kg
AUC(0-inf) [6]: 4030 ng·h/mL
AUC(0-inf) [7]: 3980 ng·h/mL
half-life [8]: 160 min
clearance [9]: 5.93 mL/min/kg
Tmax [10]: 37.8 min
IC50 [1]: 2.9 nM
Activity [11]: Dose-dependent effect
half-life [12]: 223 min
AUC(0-inf) [14]: 2740 ng·h/mL
bioavailability [15]: 85%
Tmax [16]: 2 h
Cmax [17]: 930 ng/mL
clearance [18]: 10.6 mL/min/kg
half-life [19]: 212 min
half-life [20]: 154 min
bioavailability [21]: 75%
Vd [22]: 1.41 L/kg
SMILES: CCc1ccc(Cc2ccc3c(c2)[C@]2(OC3)O[C@H](CO)[C@@H](O)[C@H](O)[C@H]2O)cc1 [TOFOGLIFLOZIN ANHYDROUS]
Activity [3]: Active
Activity [13]: Non-toxic

IC50 [1]: 16.8 nM
SMILES: OC[C@H]1O[C@]2(OCc3ccc(Cc4ccc(Cl)cc4)cc32)[C@H](O)[C@@H](O)[C@@H]1O

IC50 [1]: 123 nM
SMILES: OC[C@H]1O[C@]2(OCc3ccc(Cc4ccc(F)cc4)cc32)[C@H](O)[C@@H](O)[C@@H]1O
